One may read the EC50 as the concentration needed to bring the measured effect to its halfway point. As a reminder, the CC50 is the concentration that lowers cell viability or growth by half.

Data set [1] is described as follows: Selectivity index, ratio of CC50 for human Caco2 cells to EC50 for MERS-CoV infected in human Caco2 cells. It is filed as toxicity, cell-based. Conditions: read-out: Ratio CC50/EC50.
In data set [2] the test system is Hepatitis C virus. Briefly: Antiviral activity against GFP-fused HCV JFH-1 harboring K78E/E2-G451R/NS3-M260K/NS5A-T462I mutant infected in human Huh7.5.1 cells assessed as reduction in viral infection preincubated for 2 hrs followed by viral infection and measured after 48 hrs by epifluorescence microscopic analysis. In kind it is functional, organism-based. Conditions: Hepacivirus hominis. Summed up:
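Huh7.5.1 cells at 3×10^4/well, cultured overnight at 37 °C in 5% CO2, were pretreated 2 h with compound over 0.0004–0.05 μM. Cells were then infected with HCV-GFP at MOI 1, and GFP expression was imaged by epifluorescence microscopy at 48 hpi.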

Data set [3] relates to Hepatitis C virus. Briefly: Antiviral activity against EGFP-fused HCV JFH-1 harboring K78E/E2-G451R/NS3-M260K/NS5A-T462I mutant infected in human Huh7.5.1 cells assessed as reduction in viral RNA level after 2 days by qRT-PCR analysis. It is filed as functional, organism-based. Summed up:
(§1)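 Huh7.5.1 cells at 1×10^4/well, grown overnight at 37 °C. HCVcc was mixed with serially diluted compound (top 30 or 6 μM), given alone or with the named drug, and added to the cells. Viral RNA was read by qRT-PCR after 2 days. EC50 is the concentration giving 50% RNA reduction.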
(In general: In qPCR the cycle at which signal appears reflects the starting amount.)

Data set [4] relates to Hepatitis C virus. Put plainly: Antiviral activity against EGFP-fused HCV JFH-1 harboring K78E/E2-G451R/NS3-M260K/NS5A-T462I mutation infected in human Huh7.5.1 cells assessed as reduction in viral RNA level after 2 days in presence of telaprevir by qRT-PCR analysis. In kind it is functional, organism-based. Conditions: Hepacivirus hominis. Summed up: as §1
The test system of data set [5] is Huh7.5.1. Briefly: Antiviral activity against EGFP-fused HCV JFH-1 harboring K78E/E2-G451R/NS3-M260K/NS5A-T462I mutant infected in human Huh7.5.1 cells assessed as inhibition of viral entry at 0.01 uM preincubated for 2 hrs at 4 degC followed by virus/compound mixture wash-out and subsequent compound addition and measured up to 10 hrs at 37 degC. In kind it is functional, cell-based. Summed up: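 Time-of-addition: Huh7.5.1 cells were bound with HCVcc at 4 °C for 2 h. Unbound virus was removed, cells were shifted to 37 °C (T = 0), and compound was added at different time points afterwards. Anti-CD81 antibody served as the entry-inhibitor control.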

Data set [6] relates to Zika virus. Put plainly: Antiviral activity against ZIKV infected in human Huh7.5.1 cells assessed as inhibition of viral replication measured after 3 days qRT-PCR analysis. Conditions: Huh-7.5.1, 72 h. It is filed as functional, organism-based. Summed up: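 Huh7.5.1 cells were infected with DENV II or ZIKV at MOI 0.1 and treated with compound. Viral RNA was quantified by qRT-PCR after 3 days. EC50 is 50% reduction of RNA level.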

Data set [7] concerns Human immunodeficiency virus. Briefly: Antiviral activity against HIV pseudotyped virions infected in human HEK293T cells cotransfected with envelope deficient pNL4-3.luc.R-E- plasmid and VSVG plasmid assessed as inhibition of HIV replication preincubated for 15 mins followed by viral infection and measured at 48 hrs post-infection by luciferase based luminescence method. Conditions: Human immunodeficiency virus 1, HEK-293T. In kind it is functional, organism-based. Summed up:
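VSV-G-pseudotyped HIV (pNL4-3.luc.R-E-) was made in HEK293T by calcium phosphate transfection, collected at 48 h and diluted to 0.2 ng p24/ml. HEK293T cells in 24-well plates got compound 15 min before 0.5 mL pseudovirus. Cells were lysed 48 h post-infection for luciferase.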

Data set [8] is described as follows: Selectivity index, ratio of CC50 for human Huh7.5.1 cells to EC50 for DENV infected in human Huh7.5.1 cells. It is filed as toxicity, cell-based. Conditions: read-out: Ratio CC50/EC50. Summed up:
(§2)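 SI from two assays. Antiviral: Huh7.5.1 cells infected with DENV II or ZIKV at MOI 0.1; viral RNA measured by qRT-PCR after 3 days; EC50 taken at 50% RNA reduction. Cytotoxicity: cells seeded at 1×10^4/well, given serially diluted compound for 48 h, then WST-1 absorbance (OD450/OD630) read for CC50.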

Data set [9] is described as follows: Selectivity index, ratio of CC50 for African green monkey Vero cells to EC50 for SFTSV infected in African green monkey Vero cells. In kind it is toxicity. Conditions: read-out: Ratio CC50/EC50. Summed up:
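Vero cells infected with SFTSV at MOI 0.01; virus titre measured 4 days after infection. The cytotoxicity arm used 1×10^4 cells/well with 48 h of serially diluted compound, then a WST-1 absorbance read (OD450/OD630) for CC50. SI is CC50/EC50.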

Data set [10] concerns Hepatitis C virus. Briefly: Antiviral activity against EGFP-fused HCV JFH-1 harboring K78E/E2-G451R/NS3-M260K/NS5A-T462I mutation infected in human Huh7.5.1 cells assessed as reduction in viral RNA level after 2 days in presence of daclatasvir by qRT-PCR analysis. It is filed as functional, organism-based. Conditions: Hepacivirus hominis. Summed up:
as §1

For data set [11], the system named is Hepatitis C virus. Briefly: Antiviral activity against HCV infected in human Huh7.5.1 cells assessed as decrease in viral infection. Conditions: Huh-7.5.1. It is filed as functional, organism-based, Hepacivirus hominis.
Data set [12] concerns Hepatitis C virus. Put plainly: Antiviral activity against EGFP-fused HCV JFH-1 harboring K78E/E2-G451R/NS3-M260K/NS5A-T462I mutation infected in human Huh7.5.1 cells assessed as combination index after 2 days in presence of cyclosporin A by qRT-PCR analysis. It is filed as functional, Hepacivirus hominis. Summed up: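 In HCVcc-infected Huh7.5.1 cells (1×10^4/well, overnight, 37 °C), compound was given at various concentrations alone or with the named approved antiviral. After 2 days HCV RNA was quantified by qRT-PCR to derive the combination index.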

For data set [13], the system named is Hepatitis C virus. Briefly: Antiviral activity against HCV JFH-1 pseudotyped viral particle infected in HEK293T cells cotransfected with pCDN3.1-JFH1-cE1E2 plasmid encoding envelope with full length JFH1 and pNL4-3R-E-luciferase construct by luciferase reporter gene assay. It is filed as functional, organism-based, Hepacivirus hominis. Conditions: JFH-1, HEK-293T. Summed up: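 HCVpp came from HEK293T co-transfected with the JFH1 E1E2 plasmid and pNL4-3R-E-luciferase. Supernatant was harvested at 48 h, filtered and luciferase-standardised for input. Virus was mixed with serially diluted compound (top 30 or 6 μM) and added to cells. Luminescence was read; EC50 is 50% signal reduction.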
(In general: In a reporter assay the amount or activity of a reporter protein is the signal.)

Data set [14] is described as follows: Selectivity index, ratio of CC50 for human Huh7.5.1 cells to EC50 for ZIKV infected in human Huh7.5.1 cells. It is filed as toxicity, cell-based. Conditions: read-out: Ratio CC50/EC50. Summed up: as §2
The nature of data set [15]: Selectivity index, ratio of CC50 for African green monkey Vero cells to EC50 for CHIKV infected in African green monkey Vero cells. In kind it is toxicity. Conditions: read-out: Ratio CC50/EC50.
Data set [16] can be described thus: Cytotoxicity against HEK293T cells infected with HIV pseudotyped virions assessed as decrease in cell viability after 48 hrs by WST1 assay. It is filed as cell-based, HEK-293T. Conditions: human. Summed up: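 Cells seeded at 1 × 10^4 per well and cultured overnight at 37 °C, then incubated 48 h with serially diluted compounds. Viability read with WST-1 reagent as absorbance at OD450/OD630.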
(Formazan colour is commonly taken as a measure of viable cells.)

Data set [17] has as its system Hepatitis C virus. Put plainly: Antiviral activity against HCV JFH-1 harboring K78E/E2-G451R/NS3-M260K/NS5A-T462I mutant infected in human Huh7.5.1 cells after 2 days by renilla luciferase reporter gene assay. It is filed as functional, organism-based, Hepacivirus hominis. Conditions: JFH-1, Huh-7.5.1, 48 h. Summed up: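 Renilla luciferase reporter HCVcc (hRluc inserted in NS5A, aa 399/400) came from electroporated Huh7.5.1 supernatant. Virus plus serially diluted compound (top 30 or 6 μM) was added to Huh7.5.1 cells (1×10^4/well) and luminescence read. EC50 is 50% luminescence reduction.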

The source made the active and inactive calls. The rule behind the calls is not given here. Where only a bound is given, the exact number is not on record here.

As to `CCN(CC)c1ccc(Oc2ccc(-c3[nH]c4cccc(F)c4c(=O)c3C)cc2F)cc1`, the selectivity ratio in data set [1] is greater than 7.5; in data set [8], greater than 357; in data set [9], greater than 8; in data set [14] it was greater than 125; in data set [15] it was greater than 10. In addition, the Activity result in data set [2], in [3] (Hepacivirus hominis), in data set [4] and in [10] was “Dose-dependent effect” each time. Besides, the EC50 in data set [3] (JFH-1, Huh-7.5.1, 48 h) was 0.005 to 0.007 µM; in data set [6], 0.02 µM; in [7], 0.013 µM; in data set [11], 0.015 µM; in [13], greater than 50 µM; in data set [17], 0.004 to 0.007 µM. In data set [5], the inhibition entry is “Active”. For the same compound, in data set [12], the CI is greater than 50. Besides, in data set [16], the CC50 at 48 h was greater than 1.25 µM.

The values above are taken from ChEMBL document CHEMBL4334439, “Discovery, Optimization, and Target Identification of Novel Potent Broad-Spectrum Antiviral Inhibitors” (J Med Chem, 2019).
